# Screening data: PubChem BioAssay, several laboratories
# TCR-CD3 inh – inhibitors of human TCR-CD3 interaction, primary screen, biochemical, fluorescence, TAMRA-labeled TCR probe; T-cell receptor (TCR); inhibition, % at 9.4 µM; actives 0.37% (n = 360,000); AID 651800, 2012; in the data active means inhibition above about 19%;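 further: recombinant mutant TCR 2C K166C tagged with TAMRA read by polarization; 0% = receptor in buffer alone and 100% = receptor with positive control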
# PAD4 FP inh – human PAD4 inhibitors, primary screen, biochemical, fluorescence polarization, 1536-well format | Protein-arginine deiminase type-4 (Homo sapiens), Q9UM07 | inhibition, % at 6.36 µM | recombinant PAD4, RCA probe fluorescence polarization | actives 0.41% (n = 330,000);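 active means percent inhibition above a cutoff equal to the mean of all tested compounds plus 3 SD, cut at about 15% in these data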;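 further: 0% = PAD4 with RCA probe and DMSO and 100% = probe without PAD4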
# GSTO1 counter – inhibitors of recombinant GSTO1, primary screen, counter-screen for RBBP9 inhibitor project, biochemical, fluorescence polarization. actives 1.1% (n = 300,000). inhibition, % at 5.96 µM. activity-based probe fluorescence polarization;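 active means inhibition above the campaign mean inhibition plus 3 SD, cut at about 35% in these data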;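 further: 0% = GSTO1-1 with DMSO and 100% = wells lacking GSTO1-1 enzyme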
# Target sequence (P78417 whole entry, looked up): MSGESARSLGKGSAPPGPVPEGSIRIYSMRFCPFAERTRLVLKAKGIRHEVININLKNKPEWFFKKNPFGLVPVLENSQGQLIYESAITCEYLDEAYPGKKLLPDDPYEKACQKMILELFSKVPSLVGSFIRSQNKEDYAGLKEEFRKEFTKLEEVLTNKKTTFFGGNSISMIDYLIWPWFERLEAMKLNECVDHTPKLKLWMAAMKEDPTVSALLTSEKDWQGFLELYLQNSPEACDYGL
# TDP2 absorb – human TDP2 enzyme inhibitors, primary screen, biochemical, epi absorbance, recombinant enzyme | Tyrosyl-DNA phosphodiesterase 2 (Homo sapiens), O95551 | T5PNP hydrolysis, p-nitrophenol absorbance 415 nm | inhibition, % at 12.8 µM | actives 0.34% (n = 370,000) | AID 720702, 2013;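 active means inhibition above the mean of all tested compounds plus 3 SD, set per campaign, cut at about 25% in these data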;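 further: 0% = DMSO with enzyme and 100% = buffer with substrate but no TDP2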
# Target sequence (O95551 whole entry, looked up): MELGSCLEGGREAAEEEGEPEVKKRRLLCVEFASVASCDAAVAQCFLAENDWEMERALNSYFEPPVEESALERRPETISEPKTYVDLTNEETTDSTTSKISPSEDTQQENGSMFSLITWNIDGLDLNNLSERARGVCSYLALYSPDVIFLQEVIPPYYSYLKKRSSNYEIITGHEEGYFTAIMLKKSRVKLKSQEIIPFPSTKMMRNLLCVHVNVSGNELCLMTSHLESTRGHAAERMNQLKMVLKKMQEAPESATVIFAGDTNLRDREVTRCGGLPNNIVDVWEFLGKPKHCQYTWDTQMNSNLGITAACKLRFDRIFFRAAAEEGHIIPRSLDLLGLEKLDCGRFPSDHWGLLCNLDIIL
#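 System – recombinant human TDP2 · Quantity – TDP2 enzyme at 120 nM final · Doses – single concentration, 12.8 µM nominal, with 1% DMSO · Incubation – 2 h at 37 °C · Measured by – epi absorbance of p-nitrophenol freed from T5PNP by hydrolysis · Read-out – % inhibition relative to enzyme-containing and enzyme-free wells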
# Apaf1 inhib – inhibitors of human Apaf-1 apoptosome, primary screen, biochemical, DEVD-Rh110 fluorescence, uHTS; actives 0.71% (n = 330,000); inhibition, % at 20 µM; reconstituted apoptosome caspase-3 activity; Apoptotic protease-activating factor 1 (Homo sapiens), O14727; AID 489030, 2010; active means inhibition of at least 40% at 20 µM;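 further: plate controls were DMSO wells for no effect and DEVD-CHO caspase inhibitor wells for full effect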
#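 Medium: Hepes buffer, pH 7.5 / System: biochemical Apaf-1 apoptosome reconstitution / Measured by: Rh110 fluorescence, excitation 480 nm, emission 540 nm / Times: compound with Apaf-1, dATP, procaspase-3 30 min, then 50 min reaction, room temperature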
# SIAE primary – human SIAE inhibitors, primary screen, biochemical, fluorescence polarization, FP-Rh probe, 1536-well HTS; SIAE FP-Rh probe binding; AID 1053197, 2014; inhibition, % at 9.66 µM; actives 0.69% (n = 370,000);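 active means inhibition above a cutoff: mean of compounds within the control limits plus 3 SD of those, cut at about 17% in these data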;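 further: 0% = plate median of compound wells and 100% = probe without SIAE protein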
# SIAE inh conf – human SIAE inhibitors, retest, confirmation, biochemical, fluorescence polarization, FP-Rh probe, triplicate; shares compounds with SIAE primary; AID 1117263, 2014; inhibition, % at 9.66 µM; SIAE FP-Rh activity-based probe; actives 13% (n = 2,300);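 active means mean inhibition of the replicates above the hit cutoff set in the primary screen, cut at about 17% in these data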;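 further: 0% = SIAE with DMSO and probe and 100% = probe without SIAE; inhibitors lower polarization as more probe stays unbound to SIAE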
# * = called active by the depositor; nt = no result shown. Only some compounds are listed: those with a hit (about 2.4% of all), similar ones and a draw of the others.
SMILES,TCR-CD3 inh,PAD4 FP inh,GSTO1 counter,TDP2 absorb,Apaf1 inhib,SIAE primary,SIAE inh conf
N#CC1=C2SCN(Cc3ccccc3)CN2C(=O)CC1c1ccccc1F (stereo not given),nt,4.6,8.2,nt,23.6,nt,nt
O=C(CCNC(=O)c1ccc(Br)cc1)Nc1ncccc1O,6.0,0.8,3.6,24.5,-11.6,23.5*,6.5
Cc1cccc(NC(=O)CSc2nc3ccccc3nc2N2CCCCC2)c1,0.3,1.1,2.7,2.6,16.7,-15.6,nt
Cc1cc(C)n2nc(SCC(=O)c3cc(C)n(CC4CCCO4)c3C)nc2n1 (stereo not given),7.6,-5.5,-5.3,1.4,1.8,19.5*,-0.1
Cc1ccc(S(=O)(=O)N2CC(O)CC2C(=O)O)cc1 (stereo not given),5.8,-1.7,7.9,2.9,-4.5,4.8,nt
COc1ccc(-c2noc(CCCC(=O)NC3CCCC3)n2)cc1,7.8,-7.4,4.9,-7.0,6.6,0.3,nt
CCCCNC(=O)C[C@@H]1C[C@@]2(C(=O)OC)CCCCC=C2N(Cc2ccccc2)C1=O,2.8,nt,nt,-1.6,nt,21.7*,-0.5
Cc1ccc(N2CN(CCC3=CCCCC3)CNC2=S)cc1,11.9,2.4,3.5,-13.3,5.0,3.2,nt
Cc1ccccc1CN1CCN(C(=O)[C@H]2O[C@@H](n3ccc(=O)[nH]c3=O)[C@H](O)[C@@H]2O)CC1,-8.9,nt,nt,-13.9,nt,1.9,nt
O=C1C(=O)N(CCO)C(c2ccccc2[N+](=O)[O-])/C1=C(\O)c1ccccc1 (stereo not given),-10.9,9.8,-0.2,-4.5,1.7,6.6,nt
CC(C(=O)Nc1c2c(cc3c1CCC3)CCC2)N1CCCC1 (stereo not given),0.9,-4.2,7.8,5.4,-9.6,20.4*,-7.2
CCc1ccc(NC(=O)NNC(=O)c2cc3ccccc3cc2O)cc1,18.0,-2.8,0.1,-13.2,9.8,1.9,nt
CN(C)CCCN1C(=O)c2cccc3cccc(c23)C1=O,7.5,-0.8,6.4,-3.8,-12.7,6.7,nt
O=C(NS(=O)(=O)c1ccccc1[N+](=O)[O-])[C@H]1O[C@@H](n2ccc(=O)[nH]c2=O)[C@H](O)[C@@H]1O,3.6,nt,nt,6.7,nt,30.1*,30.0*
COc1cc(/C=N/N=C2/NC(=O)C(c3ccccc3)S2)ccc1O (stereo not given),9.1,-0.6,2.1,11.2,-13.9,18.7*,9.0
COC(=O)c1cnc2ccccc2n1,3.5,-3.3,-1.3,-9.0,-3.9,1.4,nt
CCC(C)NC(=O)CSc1ccc(NC(C)=O)cc1 (stereo not given),-6.4,0.4,12.3,-9.6,9.6,-3.5,nt
CCOCc1cnc(C)nc1NCC(=O)c1c(C)[nH]c2cc(C)ccc12,-5.1,1.5,12.3,6.1,-5.8,1.4,nt
Nc1nc(N)c2cc(CNc3ccc(Cl)c(Cl)c3)ccc2n1,-10.0,nt,nt,-8.8,nt,39.4*,46.1*
Cc1ccc(S(=O)(=O)NCCCN(C)C)cc1,3.2,2.5,4.5,5.2,12.3,19.1*,0.1
Cc1ccc(S(=O)(=O)Nc2ccc3c(c2)n(C)c(=O)n3C)c(C)c1,6.5,-2.8,3.4,0.8,-2.4,3.4,nt
C=CCNC(=O)C1CC(=O)N(c2ccc(OCC(=O)Nc3ccc(C)cc3)cc2)C1 (stereo not given),-3.5,-0.1,34.5,-0.9,0.9,-4.1,nt
COC(=O)[C@]12C[C@H](CC(=O)NCC3CCCCC3)C(=O)N(Cc3ccco3)C1=C[C@H](C(C)(C)C)O[C@@H]2C,nt,nt,nt,-4.0,nt,1.3,nt
Cc1cccc(/C(N)=N/OC(=O)Cc2cccc3ccccc23)c1,2.3,0.1,-3.9,1.9,0.2,-4.1,nt
CS(=O)(=O)c1cccc(C(=O)NCc2ccc(F)cc2)c1,2.5,-0.2,0.4,10.1,4.6,3.2,nt
SMILES,TCR-CD3 inh,PAD4 FP inh,GSTO1 counter,TDP2 absorb,Apaf1 inhib,SIAE primary,SIAE inh conf
COc1ccc(S(=O)(=O)N2CCCCCC2)cc1C(=O)N(C)Cc1ccc(Cl)cc1Cl,-4.8,3.5,2.9,-13.4,27.1,-6.9,nt
NC(=S)Nc1cccc2cc3ccccc3cc12,-1.7,-12.2,9.8,18.8,39.3,19.3*,7.0
COc1ccccc1/C=N/Nc1cc(C)nc2ccc(C)cc12,-9.0,5.9,-0.7,-4.8,22.4,-3.4,nt
COc1ccccc1N1CCN(/N=C/c2cc(OC)c(O)c(OC)c2)CC1,-7.7,-2.0,4.0,8.5,10.7,20.2*,-2.0
COc1ccc(CNC(=O)C2CSC(=O)C2)cc1 (stereo not given),2.0,-6.2,1.1,-0.8,-0.7,20.2*,-1.5
O=C(COC(=O)c1ccc[nH]c1=O)NC1CCCCCCC1,-1.4,-2.8,7.8,12.4,-3.2,18.1*,0.5
C=CCSc1nc2ccccc2c2nc(-c3ccccc3)nn12,-6.0,1.1,-0.4,-11.3,1.5,-6.6,nt
COc1ccc(-c2nn(-c3ccccc3)cc2/C=N/Nc2ccc3ccccc3n2)cc1OC,4.2,-1.4,1.5,-2.1,-4.1,18.6*,7.9
CC(C)NCC(=O)NC12CC3CC(CC(C3)C1)C2,-5.4,1.4,-2.1,0.3,0.3,21.4*,8.0
CCc1cc(/C(Cc2csc(C)n2)=N/O)c(O)cc1O,-5.0,-1.3,2.5,0.2,1.3,19.2*,14.2
COC(=O)c1ccc(-n2c(C)cc(C(=O)COC(=O)C3=COCCO3)c2C)cc1,-3.0,3.0,nt,1.4,6.9,-2.0,nt
NC(=O)c1ncn([C@@H]2O[C@H](C(=O)N3CCCN(Cc4ccccc4F)CC3)[C@@H](O)[C@H]2O)n1,5.8,nt,nt,1.3,nt,80.5*,87.8*
CCC(CC)c1nnc(NC(=O)CS(=O)(=O)c2ccccc2)s1,8.0,-3.9,20.6,8.2,4.4,25.9*,4.7
COc1ccc(NC(=O)CC2SC(=NCC3CCCO3)NC2=O)cc1 (stereo not given),0.7,1.5,1.9,5.2,-14.1,17.4*,-3.3
CC(=O)N(C1=C(O)c2ccccc2C(=O)C1=O)C1CCCCC1,-1.2,-3.9,0.4,0.9,6.1,1.5,nt
O=C(O)CCCCCCNC(=O)c1cncc(O)c1,8.4,3.0,1.5,7.4,-0.1,23.1*,-1.8
CCOC(=O)c1c(C)[nH]c(C(=O)OCC(=O)Nc2cc(C)nn2-c2ccccc2)c1C,3.5,-4.8,-6.7,10.2,6.0,17.9*,-2.5
